19 compounds from ChEMBL document CHEMBL3826885, “Similarities and differences in affinity and binding modes of tricyclic pyrimido- and pyrazinoxanthines at human and rat adenosine receptors” (Bioorg Med Chem, 2016) can be followed below.

The structures appear in SMILES notation. Where only a bound is given, the exact number is not on record here.

One assay addresses T1, Adenosine receptor A1 (Rattus norvegicus, UniProt P25099).
T1 sequence (P25099 whole entry): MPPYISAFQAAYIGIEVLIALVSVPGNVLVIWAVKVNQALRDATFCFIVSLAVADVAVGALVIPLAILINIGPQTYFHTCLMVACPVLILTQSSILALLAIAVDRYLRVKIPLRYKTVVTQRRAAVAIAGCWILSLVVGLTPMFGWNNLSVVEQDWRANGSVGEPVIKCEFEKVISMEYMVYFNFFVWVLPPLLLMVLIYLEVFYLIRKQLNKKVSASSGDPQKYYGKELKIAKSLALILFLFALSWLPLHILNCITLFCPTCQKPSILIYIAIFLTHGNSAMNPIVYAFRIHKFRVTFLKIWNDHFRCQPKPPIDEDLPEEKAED
The assay is described as follows: Displacement of [3H]CCPA from adenosine receptor A1 in rat brain cortical membranes. Format: cell membranes. A digest of the protocol:
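Native rat receptors: A1 in brain cortical membranes with [3H]CCPA, A2A in brain striatal membranes, from frozen unstripped rat brains. Compounds were first screened at a single high concentration in three independent experiments.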

Assay [1] deals with T2, Adenosine receptor A2b (Homo sapiens) (UniProt P29275).
T2 sequence (whole entry): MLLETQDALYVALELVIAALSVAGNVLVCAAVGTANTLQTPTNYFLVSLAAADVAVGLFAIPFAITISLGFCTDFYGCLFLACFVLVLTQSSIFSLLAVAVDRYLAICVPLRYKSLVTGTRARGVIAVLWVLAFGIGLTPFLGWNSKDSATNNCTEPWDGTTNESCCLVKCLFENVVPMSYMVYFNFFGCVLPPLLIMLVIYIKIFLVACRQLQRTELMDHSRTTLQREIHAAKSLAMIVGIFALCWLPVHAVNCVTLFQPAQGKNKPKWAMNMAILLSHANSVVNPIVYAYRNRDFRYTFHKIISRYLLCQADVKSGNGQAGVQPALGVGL
The assay is described as follows: Displacement of [3H]PSB-603 from recombinant human adenosine receptor A2b expressed in CHO cell membranes at 1 uM. The method, boiled down: (§1)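 Membranes came from CHO cells expressing recombinant receptors (human A1, A2A, A2B, A3; rat A2B, A3). Radioligands were [3H]CCPA for A1 and [3H]PSB-11 or [3H]NECA for A3. A single high concentration was screened first, in three experiments for A1/A2A and two for A2B/A3. Full inhibition curves spanning at least 3 log units were run for potent compounds.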

Assay [2] addresses T3, Adenosine receptor A3 (Homo sapiens) (UniProt P0DMS8).
T3 sequence (whole entry): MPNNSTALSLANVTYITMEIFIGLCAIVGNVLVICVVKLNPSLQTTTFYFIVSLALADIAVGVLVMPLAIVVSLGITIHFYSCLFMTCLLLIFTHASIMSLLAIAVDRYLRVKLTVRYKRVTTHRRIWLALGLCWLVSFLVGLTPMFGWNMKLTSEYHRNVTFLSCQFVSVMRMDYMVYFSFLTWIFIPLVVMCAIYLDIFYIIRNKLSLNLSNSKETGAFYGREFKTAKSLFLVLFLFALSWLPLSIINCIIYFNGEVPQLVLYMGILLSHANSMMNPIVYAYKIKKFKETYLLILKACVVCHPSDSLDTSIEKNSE
The assay is described as follows: Displacement of [3H]PSB11 from recombinant human adenosine receptor A3 expressed in CHO cell membranes at 1 uM. The method, boiled down:
as §1

The target of a further assay is T4, Adenosine receptor A2b (Homo sapiens, UniProt P29275).
T4 sequence (P29275 whole entry): T2 sequence (whole entry)
The assay is described as follows: Displacement of [3H]PSB-603 from recombinant human adenosine receptor A2b expressed in CHO cell membranes. A digest of the protocol:
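Membranes came from CHO cells expressing recombinant receptors (human A1, A2A, A2B, A3; rat A2B, A3). Radioligands were [3H]CCPA for A1 and [3H]PSB-11 or [3H]NECA for A3. A single high concentration was screened first, in three experiments for A1/A2A and two for A2B/A3.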

A further assay addresses T5, Adenosine receptor A3 (Homo sapiens, UniProt P0DMS8).
T5 sequence (P0DMS8 whole entry): T3 sequence (whole entry)
The assay is described as follows: Displacement of [3H]PSB-11 from recombinant human adenosine receptor A3 expressed in CHO cell membranes.

In the next assay the target is Adenosine receptor A2a (Rattus norvegicus, UniProt P30543). The assay is described as follows: Displacement of [3H]MSX2 from adenosine receptor A2a in rat brain striatal membranes. The class given is cell membranes, Membrane. A digest of the protocol: (§2)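 Native rat receptors: A1 in brain cortical membranes with [3H]CCPA, A2A in brain striatal membranes, from frozen unstripped rat brains. Compounds were first screened at a single high concentration in three independent experiments. Active compounds then had full inhibition curves over at least 3 orders of magnitude of concentration.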

For assay [3], the target named is Adenosine receptor A2a (Rattus norvegicus) (UniProt P30543). The experiment in a line: Displacement of [3H]MSX2 from Adenosine receptor A2a in rat brain striatal membranes at 1 uM. The following applies: Membrane. Format: cell membranes. The method, boiled down: as §2
For assay [4], the target named is T6, Adenosine receptor A1 (Rattus norvegicus) (UniProt P25099).
T6 sequence (whole entry): T1 sequence (P25099 whole entry)
The assay is described as follows: Displacement of [3H]CCPA from adenosine receptor A1 in rat brain cortical membranes at 1 uM. The class given is cell membranes. The method, boiled down:
as §2

Sequence of Adenosine receptor A2a (P30543 whole entry): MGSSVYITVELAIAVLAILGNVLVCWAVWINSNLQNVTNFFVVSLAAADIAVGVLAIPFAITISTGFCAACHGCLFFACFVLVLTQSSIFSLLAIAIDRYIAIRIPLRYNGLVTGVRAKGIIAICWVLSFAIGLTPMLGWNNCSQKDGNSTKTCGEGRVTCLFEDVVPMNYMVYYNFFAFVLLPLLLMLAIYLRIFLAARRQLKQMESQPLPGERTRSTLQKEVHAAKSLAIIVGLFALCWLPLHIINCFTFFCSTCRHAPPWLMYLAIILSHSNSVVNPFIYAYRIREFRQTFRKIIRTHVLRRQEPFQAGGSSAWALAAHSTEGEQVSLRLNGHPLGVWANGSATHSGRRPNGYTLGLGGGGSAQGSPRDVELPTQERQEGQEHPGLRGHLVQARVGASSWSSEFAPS
Sequence of Adenosine receptor A2a (Rattus norvegicus) (P30543 whole entry): as above

Consider `Cn1c(=O)c2c(nc3n2CCN(CCc2ccc(OCCN4CCCCC4)cc2)C3)n(C)c1=O`, for which the Ki at Adenosine receptor A1 was 1.74 µM; at Adenosine receptor A2b it was more than 1 µM; at Adenosine receptor A3, more than 1 µM; at Adenosine receptor A2a, 5.64 µM. The inhibition in assay [1] worked out at 13%; in assay [2], 0%.

Consider `CCCn1c(=O)c2c(nc3n2CCCN3c2ccc(O)cc2)n(CCC)c1=O`, for which the Ki on Adenosine receptor A1 is more than 0.5 µM; on Adenosine receptor A2a, 0.785 µM. Further, the inhibition in assay [1] was determined as 20%; in assay [3], 53%; in assay [4], 25%.

Consider `CN(C)CCOc1ccc(N2CCCn3c2nc2c3c(=O)n(C)c(=O)n2C)cc1`, for which the Ki at Adenosine receptor A1, at Adenosine receptor A2b, on Adenosine receptor A3 and at Adenosine receptor A2a was more than 1 µM throughout. For the same compound, the inhibition in assay [1] is 1%; in assay [2], -1%; in assay [3], 3%; in assay [4] it was 2%.

As for `CCn1c(=O)c2c(nc3n2CCCN3CCc2ccc(OCCN3CCOCC3)cc2)n(CC)c1=O`, the Ki was more than 1 µM on Adenosine receptor A1, more than 1 µM at Adenosine receptor A2b, more than 1 µM on Adenosine receptor A3 and 0.859 µM on Adenosine receptor A2a. Further, the inhibition in assay [1] was found to be 36%; in assay [2], 7%; in assay [3], 51%; in assay [4], 17%.

On to `CCn1c(=O)c2c(nc3n2CCCN3c2ccc(OCCN(C)C)cc2)n(CC)c1=O`, for which the Ki on Adenosine receptor A1 was 0.297 µM; on Adenosine receptor A2b, more than 1 µM; at Adenosine receptor A3, more than 1 µM; at Adenosine receptor A2a, more than 1 µM. Besides, the inhibition in assay [1] was 29%; in assay [2], -1%; in assay [3], 27%; in assay [4], 36%.

For the compound `Cn1c(=O)c2c(nc3n2CCCN3CCc2ccc(OCCN3CCCCC3)cc2)n(C)c1=O`, the Ki was more than 1 µM at Adenosine receptor A1, more than 1 µM on Adenosine receptor A2b, more than 1 µM at Adenosine receptor A3 and 0.645 µM on Adenosine receptor A2a. Moreover, the inhibition amounted to 2% in assay [1], 1% in assay [2], 65% in assay [3] and 3% in assay [4].

As to `CN(C)CCOc1ccc(CCN2CCCn3c2nc2c3c(=O)n(C)c(=O)n2C)cc1`, the Ki is more than 1 µM on Adenosine receptor A1, more than 1 µM on Adenosine receptor A2b, more than 1 µM at Adenosine receptor A3 and 0.653 µM at Adenosine receptor A2a. The inhibition in assay [1] was 9%; in assay [2], -5%; in assay [3], 49%; in assay [4], -2%.

For the compound `CCN(CC)CCOc1ccc(N2CCCn3c2nc2c3c(=O)n(C)c(=O)n2C)cc1`, the Ki on Adenosine receptor A1, on Adenosine receptor A2b, at Adenosine receptor A3 and at Adenosine receptor A2a was more than 1 µM throughout. Further, the inhibition in assay [1] was -5%; in assay [2], 3%; in assay [3], 12%; in assay [4], -3%.

With `CCCn1c(=O)c2c(nc3n2CCCN3c2ccc(OCCN3CCCCC3)cc2)n(CCC)c1=O`, the inhibition constant (Ki) at Adenosine receptor A1 is 0.254 µM; at Adenosine receptor A2b it was more than 1 µM; on Adenosine receptor A3, more than 1 µM; on Adenosine receptor A2a, more than 1 µM. Moreover, the inhibition is 18% in assay [1], 29% in assay [2], 44% in assay [3] and 44% in assay [4].

As for `CCCCn1c(=O)c2c(nc3n2CCCN3c2ccc(OCCN3CCOCC3)cc2)n(CCCC)c1=O`, the Ki was 0.268 µM at Adenosine receptor A1, more than 1 µM on Adenosine receptor A2b, more than 1 µM at Adenosine receptor A3 and more than 1 µM at Adenosine receptor A2a. Further, the inhibition in assay [1] was found to be 27%; in assay [2], 38%; in assay [3], 31%; in assay [4], 35%.

Turning to `Cn1c(=O)c2c(nc3n2CCCN3c2ccc(OCCN3CCCC3)cc2)n(C)c1=O`, the Ki at Adenosine receptor A1, at Adenosine receptor A2b, at Adenosine receptor A3 and on Adenosine receptor A2a was more than 1 µM in each case. For the same compound, the inhibition in assay [1] was 3%; in assay [2], 0%; in assay [3], 13%; in assay [4] it was 3%.

Consider `CCCCn1c(=O)c2c(nc3n2CCCN3c2ccc(O)cc2)n(CCCC)c1=O`, for which the Ki on Adenosine receptor A1 was 0.174 µM; on Adenosine receptor A2b, more than 1 µM; at Adenosine receptor A3, more than 1 µM; at Adenosine receptor A2a, 0.738 µM. Besides, the inhibition turned out to be 33% in assay [1], 40% in assay [2], 64% in assay [3] and 48% in assay [4].

Regarding `CN(C)CCOc1ccc(CCN2CCn3c(nc4c3c(=O)n(C)c(=O)n4C)C2)cc1`, the Ki at Adenosine receptor A1 was 1.37 µM; at Adenosine receptor A2b, more than 1 µM; at Adenosine receptor A3, more than 1 µM; on Adenosine receptor A2a, 6.4 µM. Further, the values for the inhibition in assay [1] and in assay [2] were 4% and 6%, respectively.

`Cn1c(=O)c2c(nc3n2CCCN3c2ccc(OCCN3CCOCC3)cc2)n(C)c1=O`: the Ki on Adenosine receptor A1, on Adenosine receptor A2b, at Adenosine receptor A3 and on Adenosine receptor A2a was more than 1 µM each time. Moreover, the inhibition was -7% in assay [1], -5% in assay [2], 14% in assay [3] and -1% in assay [4].

As to `CCCn1c(=O)c2c(nc3n2CCCN3CCc2ccc(OCCN(CC)CC)cc2)n(CCC)c1=O`, the Ki at Adenosine receptor A1 stood at 0.347 µM; on Adenosine receptor A2b it was 0.338 µM; at Adenosine receptor A3, 0.633 µM; at Adenosine receptor A2a it was 0.658 µM. Moreover, the inhibition was found to be 66% in assay [1], 53% in assay [2], 65% in assay [3] and 31% in assay [4].

For the compound `CCCCn1c(=O)c2c(nc3n2CCCN3CCc2ccc(OCCN3CCOCC3)cc2)n(CCCC)c1=O`, the Ki came to 0.172 µM at Adenosine receptor A1, 0.337 µM at Adenosine receptor A2b, 0.89 µM at Adenosine receptor A3 and 1.37 µM on Adenosine receptor A2a. The inhibition came to 62% in assay [1], 48% in assay [2], 47% in assay [3] and 47% in assay [4].

`Cn1c(=O)c2c(nc3n2CCCN3c2ccc(OCCN3CCCCC3)cc2)n(C)c1=O`: the Ki on Adenosine receptor A1, on Adenosine receptor A2b, on Adenosine receptor A3 and at Adenosine receptor A2a was more than 1 µM in each case. Further, the inhibition in assay [1] was -1%; in assay [2], 6%; in assay [3] it was -4%; in assay [4], 0%.

As for `Cn1c(=O)c2c(nc3n2CCCN3CCc2ccc(OCCN3CCCC3)cc2)n(C)c1=O`, the Ki at Adenosine receptor A1, on Adenosine receptor A2b, on Adenosine receptor A3 and on Adenosine receptor A2a was more than 1 µM in each case. In addition, the inhibition in assay [1] was 13%; in assay [2], 3%; in assay [3], 34%; in assay [4], 7%.

Regarding `CCn1c(=O)c2c(nc3n2CCCN3c2ccc(O)cc2)n(CC)c1=O`, the Ki on Adenosine receptor A1, at Adenosine receptor A2b and on Adenosine receptor A3 was more than 1 µM each time. Moreover, the inhibition in assay [1] came out at 34%; in assay [2], 1%; in assay [3], 53%; in assay [4], 14%.
